This is an account of results in ChEMBL document CHEMBL1137660, “Molecular and biochemical characterization of the chromosome-encoded class A beta-lactamase BCL-1 from Bacillus clausii” (Antimicrob Agents Chemother, 2007).

In brackets after ≈: the same amount, converted by molar mass.

What all share (type): functional
The test system of test [1] is Escherichia coli. Put plainly: Antimicrobial activity against Escherichia coli DH10B by agar-dilution technique in presence of beta-lactamase inhibitor clavulanic acid. Particulars: K-12 substr. DH10B. Summed up: (§1)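 MICs by agar dilution on Mueller-Hinton agar following CLSI recommendations. E. coli DH10B clone carries EcoRI-restricted B. clausii NR DNA in pJIM2246. BL21(DE3) carries blaBCL-1 in pET9a.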

In test [2] the test system is Escherichia coli. Description: Antimicrobial activity against Escherichia coli BL21(DE3) by agar-dilution technique in presence of beta-lactamase inhibitor clavulanic acid. In short, it runs like this: as §1
Test [3] has as its system Escherichia coli. Description: Antimicrobial activity against Escherichia coli DH10B carrying pJIM2246 expressing Bacillus clausii NR beta-lactamase BCL1 by agar-dilution technique in presence of beta-lactamase inhibitor clavulanic acid. Particulars: K-12 substr. DH10B. Summed up:
as §1

Test [4] has as its system Shouchella clausii. Put plainly: Antimicrobial activity against Bacillus clausii ATCC 21537 by agar-dilution technique in presence of beta-lactamase inhibitor clavulanic acid. In short, it runs like this:
as §1

Test [5] has as its system Escherichia coli. Put plainly: Antimicrobial activity against Escherichia coli DH10B by agar-dilution technique. Particulars: K-12 substr. DH10B. Summed up:
as §1

Test [6] concerns Escherichia coli. Put plainly: Antimicrobial activity against Escherichia coli DH10B carrying pJIM2246 expressing Bacillus clausii NR beta-lactamase BCL1 by agar-dilution technique. The settings on record: K-12 substr. DH10B.
Test [7] deals with Escherichia coli. Description: Antimicrobial activity against Escherichia coli BL21(DE3) carrying pET9a expressing Bacillus clausii beta-lactamase BCL1 by agar-dilution technique.
Test [8] concerns Escherichia coli. Put plainly: Antimicrobial activity against Escherichia coli BL21(DE3) carrying pET9a expressing Bacillus clausii beta-lactamase BCL1 by agar-dilution technique in presence of beta-lactamase inhibitor clavulanic acid. Summed up: as §1
Test [9] concerns Shouchella clausii. Put plainly: Antimicrobial activity against Bacillus clausii NR expressing beta-lactamase BCL1 by agar-dilution technique in presence of beta-lactamase inhibitor clavulanic acid. In short, it runs like this:
as §1

The subject of test [10] is Escherichia coli. Description: Antimicrobial activity against Escherichia coli BL21(DE3) by agar-dilution technique. Summed up: as §1
The subject of test [11] is Shouchella clausii. Put plainly: Antimicrobial activity against Bacillus clausii NR expressing beta-lactamase BCL1 by agar-dilution technique.
Test [12] deals with Shouchella clausii. Put plainly: Antimicrobial activity against Bacillus clausii ATCC 21537 by agar-dilution technique.
The test system of test [13] is Shouchella clausii. Put plainly: Antimicrobial activity against Bacillus clausii ATCC 21537 by agar-dilution technique in presence of beta-lactamase inhibitor Tazobactam. Summed up:
as §1

For test [14], the system named is Shouchella clausii. Description: Antimicrobial activity against Bacillus clausii NR expressing beta-lactamase BCL1 by agar-dilution technique in presence of beta-lactamase inhibitor Tazobactam. Summed up:
as §1

Test [15] concerns Escherichia coli. Description: Antimicrobial activity against Escherichia coli BL21(DE3) carrying pET9a expressing Bacillus clausii beta-lactamase BCL1 by agar-dilution technique in presence of beta-lactamase inhibitor Tazobactam. Summed up:
as §1

The subject of test [16] is Escherichia coli. Description: Antimicrobial activity against Escherichia coli DH10B carrying pJIM2246 expressing Bacillus clausii NR beta-lactamase BCL1 by agar-dilution technique in presence of beta-lactamase inhibitor Tazobactam. The settings on record: K-12 substr. DH10B. Summed up:
as §1

The test system of test [17] is Escherichia coli. Description: Antimicrobial activity against Escherichia coli BL21(DE3) by agar-dilution technique in presence of beta-lactamase inhibitor Tazobactam. Summed up:
as §1

Test [18] relates to Escherichia coli. Put plainly: Antimicrobial activity against Escherichia coli DH10B by agar-dilution technique in presence of beta-lactamase inhibitor Tazobactam. The settings on record: K-12 substr. DH10B. Summed up: as §1

Turning to `CO/N=C(\C(=O)N[C@@H]1C(=O)N2C(C(=O)[O-])=C(C[n+]3cccc4c3CCC4)CS[C@H]12)c1csc(N)n1` [CEFPIROME], the MIC (in general, the least concentration at which growth counts as inhibited) in the test with Escherichia coli [1] came out at 0.06 µg/mL; with Escherichia coli [2], 0.06 µg/mL; in the test on Escherichia coli [3], 0.06 µg/mL; with Shouchella clausii [4] it was 8 µg/mL; in the test on Escherichia coli [5], 0.06 µg/mL (≈ 0.117 µM); in the test with Escherichia coli [6] it was 0.12 µg/mL (≈ 0.233 µM). The minimal inhibitory concentration (MIC) came out at 0.5 µg/mL (≈ 0.972 µM) against Escherichia coli [7], 0.06 µg/mL with Escherichia coli [8], 8 µg/mL with Shouchella clausii [9] and 0.06 µg/mL (≈ 0.117 µM) against Escherichia coli [10].
Regarding `CC(C)(O/N=C(\C(=O)N[C@@H]1C(=O)N2C(C(=O)[O-])=C(C[n+]3ccccc3)CS[C@H]12)c1csc(N)n1)C(=O)O` [CEFTAZIDIME], the MIC with Escherichia coli [1] was 0.12 µg/mL; with Escherichia coli [2], 0.06 µg/mL; in the test with Escherichia coli [3], 0.5 µg/mL; in the test on Escherichia coli [5], 0.12 µg/mL (≈ 0.22 µM); against Escherichia coli [6], 0.5 µg/mL (≈ 0.915 µM); against Escherichia coli [7], 0.12 µg/mL (≈ 0.22 µM). The figures for the MIC in the test on Escherichia coli [8] and in the test on Escherichia coli [10] were 0.06 µg/mL and 0.06 µg/mL (≈ 0.11 µM), respectively.
For `CO/N=C(\C(=O)N[C@@H]1C(=O)N2C(C(=O)O)=C(CSc3nc(=O)c(O)nn3C)CS[C@H]12)c1csc(N)n1` [CEFTRIAXONE], the MIC in the test on Escherichia coli [5], with Escherichia coli [6], with Escherichia coli [7] and against Escherichia coli [10] was 0.06 µg/mL (≈ 0.108 µM) each time.
Regarding `CO/N=C(\C(=O)N[C@@H]1C(=O)N2C(C(=O)[O-])=C(C[N+]3(C)CCCC3)CS[C@H]12)c1csc(N)n1`, in the test on Escherichia coli [10], the MIC is 0.06 µg/mL (≈ 0.125 µM).
As for `CO[C@@]1(NC(=O)Cc2cccs2)C(=O)N2C(C(=O)O)=C(COC(N)=O)CS[C@@H]21` [CEFOXITIN], the minimum inhibitory concentration (MIC) in the test with Shouchella clausii [11] was determined as 32 µg/mL (≈ 74.9 µM); against Shouchella clausii [12], 16 µg/mL (≈ 37.4 µM); in the test with Escherichia coli [5], 8 µg/mL (≈ 18.7 µM); against Escherichia coli [6] it was 16 µg/mL (≈ 37.4 µM); against Escherichia coli [7] it was 2 µg/mL (≈ 4.68 µM); in the test on Escherichia coli [10] it was 0.5 µg/mL (≈ 1.17 µM).
`CC1(C)S[C@@H]2[C@H](NC(=O)[C@H](C(=O)O)c3ccsc3)C(=O)N2[C@H]1C(=O)O` [TICARCILLIN]: the MIC against Shouchella clausii [11] came out at 8 µg/mL (≈ 20.8 µM); against Shouchella clausii [12], 8 µg/mL (≈ 20.8 µM); with Escherichia coli [5], 8 µg/mL (≈ 20.8 µM); in the test on Escherichia coli [10], 1 µg/mL (≈ 2.6 µM).
In the case of `CC1(C)S[C@@H]2[C@H](NC(=O)[C@H](N)c3ccc(O)cc3)C(=O)N2[C@H]1C(=O)O` [AMOXICILLIN], the MIC in the test with Shouchella clausii [11] was found to be 0.5 µg/mL (≈ 1.37 µM); with Shouchella clausii [12] it was 1 µg/mL (≈ 2.74 µM); in the test with Escherichia coli [1], 4 µg/mL; in the test with Escherichia coli [2], 1 µg/mL; with Escherichia coli [3] it was 32 µg/mL; with Shouchella clausii [4] (read-out: MIC) it was 120 µg/mL. Also, the minimum inhibitory concentration (MIC) against Escherichia coli [5] came out at 8 µg/mL (≈ 21.9 µM); in the test with Escherichia coli [8], 2 µg/mL; in the test on Shouchella clausii [9], 0.12 µg/mL; with Escherichia coli [10], 1 µg/mL (≈ 2.74 µM).
On to `CC1(C)S[C@@H]2[C@H](NC(=O)Cc3ccccc3)C(=O)N2[C@H]1C(=O)O` [PENICILLIN G], for which the MIC was 0.5 µg/mL (≈ 1.5 µM) against Shouchella clausii [11], 0.5 µg/mL (≈ 1.5 µM) in the test with Shouchella clausii [12], 32 µg/mL (≈ 95.7 µM) in the test on Escherichia coli [5] and 2 µg/mL (≈ 5.98 µM) against Escherichia coli [10].
As to `C[C@@H](O)[C@H]1C(=O)N2C(C(=O)O)=C(SCCNC=N)C[C@H]12` [IMIPENEM ANHYDROUS], in the test with Shouchella clausii [11], the minimum inhibitory concentration (MIC) was determined as 0.25 µg/mL (≈ 0.835 µM).
Consider `CO[C@@]1(NC(=O)C(C(=O)O)c2ccc(O)cc2)C(=O)N2C(C(=O)O)=C(CSc3nnnn3C)CO[C@@H]21` (some centres not stated) [MOXALACTAM], for which the MIC in the test with Shouchella clausii [11] stood at 64 µg/mL (≈ 123 µM); in the test on Shouchella clausii [12], 0.25 µg/mL (≈ 0.48 µM); against Escherichia coli [5], 0.25 µg/mL (≈ 0.48 µM); in the test on Escherichia coli [6], 0.25 µg/mL (≈ 0.48 µM); in the test on Escherichia coli [7] it was 0.25 µg/mL (≈ 0.48 µM); with Escherichia coli [10], 0.25 µg/mL (≈ 0.48 µM).
Take `CCN1CCN(C(=O)N[C@@H](C(=O)N[C@@H]2C(=O)N3[C@@H]2SC(C)(C)[C@@H]3C(=O)O)c2ccccc2)C(=O)C1=O` [PIPERACILLIN]: the MIC worked out at 16 µg/mL (≈ 30.9 µM) in the test with Shouchella clausii [11]; 16 µg/mL (≈ 30.9 µM) against Shouchella clausii [12]; 4 µg/mL (≈ 7.73 µM) with Escherichia coli [5]; 8 µg/mL in the test with Shouchella clausii [13]; 8 µg/mL with Shouchella clausii [14]; 8 µg/mL (≈ 15.5 µM) with Escherichia coli [6]. Further, the MIC against Escherichia coli [7] was determined as 32 µg/mL (≈ 61.8 µM); in the test with Escherichia coli [15], 0.5 µg/mL; against Escherichia coli [10] it was 1 µg/mL (≈ 1.93 µM); in the test with Escherichia coli [16], 2 µg/mL; with Escherichia coli [17], 0.5 µg/mL; in the test with Escherichia coli [18], 4 µg/mL.
For `CC(=O)OCC1=C(C(=O)O)N2C(=O)[C@@H](NC(=O)Cc3cccs3)[C@H]2SC1` [CEPHALOTHIN], the MIC in the test on Shouchella clausii [11] is 8 µg/mL (≈ 20.2 µM); in the test on Shouchella clausii [12], 8 µg/mL (≈ 20.2 µM); with Escherichia coli [5], 4 µg/mL (≈ 10.1 µM); in the test on Escherichia coli [6], 64 µg/mL (≈ 161 µM); against Escherichia coli [7], 16 µg/mL (≈ 40.4 µM); in the test on Escherichia coli [10], 1 µg/mL (≈ 2.52 µM).
On to `CO/N=C(\C(=O)N[C@@H]1C(=O)N2C(C(=O)O)=C(COC(N)=O)CS[C@H]12)c1ccco1` [CEFUROXIME], for which the MIC in the test with Escherichia coli [5] stood at 8 µg/mL (≈ 18.9 µM); in the test on Escherichia coli [6], 16 µg/mL (≈ 37.7 µM); with Escherichia coli [7] it was 2 µg/mL (≈ 4.71 µM); in the test on Escherichia coli [10], 0.5 µg/mL (≈ 1.18 µM).
Take `CO/N=C(\C(=O)N[C@@H]1C(=O)N2C(C(=O)O)=C(COC(C)=O)CS[C@H]12)c1csc(N)n1` [CEFOTAXIME]: the MIC was 16 µg/mL (≈ 35.1 µM) against Shouchella clausii [11]; 16 µg/mL (≈ 35.1 µM) with Shouchella clausii [12]; 0.06 µg/mL in the test on Escherichia coli [1]; 0.06 µg/mL in the test on Escherichia coli [2]; 0.06 µg/mL in the test on Escherichia coli [3]; 16 µg/mL in the test with Shouchella clausii [4]. Further, the MIC against Escherichia coli [5] was 0.06 µg/mL (≈ 0.132 µM); against Escherichia coli [6] it was 0.12 µg/mL (≈ 0.263 µM); in the test on Escherichia coli [7], 0.06 µg/mL (≈ 0.132 µM); in the test on Escherichia coli [8], 0.06 µg/mL; in the test with Shouchella clausii [9] it was 16 µg/mL; against Escherichia coli [10], 0.06 µg/mL (≈ 0.132 µM).
As to `O=C(Cc1cccs1)N[C@@H]1C(=O)N2C(C(=O)[O-])=C(C[n+]3ccccc3)CS[C@H]12` [CEPHALORIDINE], the MIC came to 0.12 µg/mL (≈ 0.289 µM) in the test with Escherichia coli [5], 0.12 µg/mL (≈ 0.289 µM) in the test with Escherichia coli [6], 0.06 µg/mL (≈ 0.144 µM) against Escherichia coli [7] and 0.06 µg/mL (≈ 0.144 µM) against Escherichia coli [10].
